Assay results: ChEMBL document CHEMBL1629503, “Novel conformationally restricted triazole derivatives with potent antifungal activity” (2010)
In brackets after ≈: the same amount, converted by molar mass.

Key:
Type in all cases: functional
[1] = system: Trichophyton rubrum; experiment: Antifungal activity against Trichophyton rubrum after 7 days by serial dilution method; conditions: 168 h
Method in brief: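 Dermatophyte MIC by NCCLS-based serial dilution in 96-well plates, in RPMI 1640 buffered with 0.165 M MOPS. Compounds were dissolved in DMSO and diluted in growth medium. Incubation was at 28 °C. Strain was ATCC or clinical isolate. MIC80 is the lowest concentration reducing turbidity to […] of growth control.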

[2] = system: Candida parapsilosis; experiment: Antifungal activity against Candida parapsilosis after 24 hrs by serial dilution method; conditions: Lodderomyces parapsilosis
Method in brief: (§1)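 Broth microdilution MIC per NCCLS recommendations in 96-well plates, using RPMI 1640 buffered with 0.165 M MOPS. Strains were ATCC or clinical isolates. Compounds were dissolved in DMSO and serially diluted in medium. Yeasts were incubated at 35 °C and growth was read at 24 h. MIC80 is the lowest concentration giving […] of control growth (turbidity).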

[3] = system: Aspergillus fumigatus; experiment: Antifungal activity against Aspergillus fumigatus after 7 days by serial dilution method; conditions: 168 h
Method in brief: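 Mould susceptibility by NCCLS serial dilution in 96-well plates, using MOPS-buffered (0.165 M) RPMI 1640 medium. Compounds were dissolved in DMSO and serially diluted in medium. Isolates were from ATCC or clinical sources. The endpoint MIC80 is the lowest concentration giving turbidity […] of control growth.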

[4] = system: Candida albicans; experiment: Antifungal activity against Candida albicans after 24 hrs by serial dilution method; method in brief: as §1
[5] = system: Cryptococcus neoformans; experiment: Antifungal activity against Cryptococcus neoformans after 72 hrs by serial dilution method
Method in brief: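 Yeast MIC by NCCLS serial microdilution in RPMI 1640 with 0.165 M MOPS, using an ATCC strain or clinical isolate. Test agents came from DMSO stocks diluted in medium. Incubation was at 35 °C with the read at 72 h. MIC80 is the lowest concentration at which turbidity was […] of drug-free control growth.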

[6] = system: Kluyveromyces marxianus; experiment: Antifungal activity against Candida kefyr after 24 hrs by serial dilution method; method in brief: as §1
[7] = system: Candida tropicalis; experiment: Antifungal activity against Candida tropicalis after 24 hrs by serial dilution method; method in brief: as §1

Compound | MIC80 [1] [µg/mL] | MIC80 [2] [µg/mL] | MIC80 [3] [µg/mL] | MIC80 [4] [µg/mL] | MIC80 [5] [µg/mL] | MIC80 [6] [µg/mL] | MIC80 [7] [µg/mL]
CN(CC(O)(Cn1cncn1)c1ccc(F)cc1F)C1CCN(Cc2ccc(Cl)c(Cl)c2)CC1 (stereo not given) | 0.25 (≈ 0.49 µM) | 0.0625 (≈ 0.122 µM) | 4 (≈ 7.84 µM) | 0.0625 (≈ 0.122 µM) | 0.25 (≈ 0.49 µM) | 0.25 (≈ 0.49 µM) | 0.0625 (≈ 0.122 µM)
CN(CC(O)(Cn1cncn1)c1ccc(F)cc1F)C1CCN(Cc2ccccc2)CC1 (stereo not given) | 1 (≈ 2.26 µM) | 0.25 (≈ 0.566 µM) | 64 (≈ 145 µM) | 0.25 (≈ 0.566 µM) | 1 (≈ 2.26 µM) | 1 (≈ 2.26 µM) | 1 (≈ 2.26 µM)
CN(CC(O)(Cn1cncn1)c1ccc(F)cc1F)C1CCN(Cc2ccc([N+](=O)[O-])cc2)CC1 (stereo not given) | 0.25 (≈ 0.514 µM) | 0.0625 (≈ 0.128 µM) | 4 (≈ 8.22 µM) | 0.0625 (≈ 0.128 µM) | 0.25 (≈ 0.514 µM) | 1 (≈ 2.06 µM) | 0.25 (≈ 0.514 µM)
CN(CC(O)(Cn1cncn1)c1ccc(F)cc1F)C1CCN(Cc2ccc(Br)cc2)CC1 (stereo not given) | 0.25 (≈ 0.48 µM) | 0.0625 (≈ 0.12 µM) | 4 (≈ 7.69 µM) | 0.0625 (≈ 0.12 µM) | 0.25 (≈ 0.48 µM) | 1 (≈ 1.92 µM) | 0.25 (≈ 0.48 µM)
CN(CC(O)(Cn1cncn1)c1ccc(F)cc1F)C1CCN(Cc2ccccc2Cl)CC1 (stereo not given) | 1 (≈ 2.1 µM) | 0.0625 (≈ 0.131 µM) | 4 (≈ 8.4 µM) | 0.25 (≈ 0.525 µM) | 0.25 (≈ 0.525 µM) | 1 (≈ 2.1 µM) | 0.25 (≈ 0.525 µM)
CN(CC(O)(Cn1cncn1)c1ccc(F)cc1F)C1CCN(Cc2ccc(Cl)cc2Cl)CC1 (stereo not given) | 0.25 (≈ 0.49 µM) | 0.0625 (≈ 0.122 µM) | 4 (≈ 7.84 µM) | 0.0625 (≈ 0.122 µM) | 0.25 (≈ 0.49 µM) | 0.25 (≈ 0.49 µM) | 0.0625 (≈ 0.122 µM)
CN(CC(O)(Cn1cncn1)c1ccc(F)cc1F)C1CCN(Cc2cccc(Cl)c2)CC1 (stereo not given) | 0.25 (≈ 0.525 µM) | 0.0625 (≈ 0.131 µM) | 1 (≈ 2.1 µM) | 0.0625 (≈ 0.131 µM) | 0.0625 (≈ 0.131 µM) | 1 (≈ 2.1 µM) | 0.25 (≈ 0.525 µM)
CN(CC(O)(Cn1cncn1)c1ccc(F)cc1F)C1CCN(Cc2ccc(C#N)cc2)CC1 (stereo not given) | 0.0625 (≈ 0.134 µM) | 0.25 (≈ 0.536 µM) | 1 (≈ 2.14 µM) | 0.0625 (≈ 0.134 µM) | 0.0625 (≈ 0.134 µM) | 0.0625 (≈ 0.134 µM) | 0.25 (≈ 0.536 µM)
CN(CC(O)(Cn1cncn1)c1ccc(F)cc1F)C1CCN(Cc2cccc(Br)c2)CC1 (stereo not given) | 0.25 (≈ 0.48 µM) | 0.0625 (≈ 0.12 µM) | 1 (≈ 1.92 µM) | 0.0625 (≈ 0.12 µM) | 0.25 (≈ 0.48 µM) | 0.25 (≈ 0.48 µM) | 0.0625 (≈ 0.12 µM)
CN(CC(O)(Cn1cncn1)c1ccc(F)cc1F)C1CCN(Cc2ccccc2F)CC1 (stereo not given) | 1 (≈ 2.18 µM) | 0.25 (≈ 0.544 µM) | 16 (≈ 34.8 µM) | 0.25 (≈ 0.544 µM) | 0.25 (≈ 0.544 µM) | 0.25 (≈ 0.544 µM) | 0.25 (≈ 0.544 µM)
CN(CC(O)(Cn1cncn1)c1ccc(F)cc1F)C1CCN(Cc2ccc(F)cc2)CC1 (stereo not given) | 1 (≈ 2.18 µM) | 0.25 (≈ 0.544 µM) | 16 (≈ 34.8 µM) | 0.25 (≈ 0.544 µM) | 0.25 (≈ 0.544 µM) | 0.25 (≈ 0.544 µM) | 0.25 (≈ 0.544 µM)
COc1cccc(CN2CCC(N(C)CC(O)(Cn3cncn3)c3ccc(F)cc3F)CC2)c1 (stereo not given) | 1 (≈ 2.12 µM) | 0.25 (≈ 0.53 µM) | 64 (≈ 136 µM) | 0.25 (≈ 0.53 µM) | 0.25 (≈ 0.53 µM) | 0.25 (≈ 0.53 µM) | 0.25 (≈ 0.53 µM)
Cc1ccccc1CN1CCC(N(C)CC(O)(Cn2cncn2)c2ccc(F)cc2F)CC1 (stereo not given) | 1 (≈ 2.2 µM) | 0.25 (≈ 0.549 µM) | 64 (≈ 140 µM) | 0.0625 (≈ 0.137 µM) | 0.25 (≈ 0.549 µM) | 0.25 (≈ 0.549 µM) | 0.25 (≈ 0.549 µM)
CC(C)c1ccc(CN2CCC(N(C)CC(O)(Cn3cncn3)c3ccc(F)cc3F)CC2)cc1 (stereo not given) | 0.25 (≈ 0.517 µM) | 0.25 (≈ 0.517 µM) | 16 (≈ 33.1 µM) | 0.0156 (≈ 0.0323 µM) | 0.25 (≈ 0.517 µM) | 0.25 (≈ 0.517 µM) | 0.25 (≈ 0.517 µM)
OC(Cn1cncn1)(Cn1cncn1)c1ccc(F)cc1F [FLUCONAZOLE] | 1 (≈ 3.27 µM) | 0.25 (≈ 0.816 µM) | > 64 | 0.25 (≈ 0.816 µM) | 0.0625 (≈ 0.204 µM) | 1 (≈ 3.27 µM) | 1 (≈ 3.27 µM)
